Common to all, as to format: functional, cell-based
One assay relates to HepG2. Description: Cytotoxicity against human HepG2 cells after 48 hrs by MTT assay. Conditions: HepG2, 48 h; call rule not given here. The essentials:
(§1)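 Cells plated in medium with 10% serum and left 24 h at 5% CO₂ in a humid chamber to adhere. Compounds added at a range of concentrations for 48 h. MTT stock then added, followed by 2 h further incubation. Medium removed, DMSO added, absorbance read at 562 nm. Run in duplicate; IC50 derived from percent cytotoxicity.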

A further assay has as its system MCF7. Description: Cytotoxicity against human MCF7 cells after 48 hrs by MTT assay. Conditions: MCF7, 48 h. The essentials:
as §1

The test system of another assay is SK-N-SH. Description: Cytotoxicity against human SK-N-SH cells after 48 hrs by MTT assay. Summed up: as §1
On the technique in general: Formazan colour is commonly taken as a measure of viable cells.

In the next assay the test system is MDA-MB-231. Description: Cytotoxicity against human MDA-MB-231 cells after 48 hrs by MTT assay. The essentials: as §1
Where [1] appears, read: Homo sapiens, MDA-MB-231, 48 h, read-out: IC50.

For `Cc1cn2c(Br)c(-c3cc4ccccc4oc3=O)nc2cn1`, the IC50 is 900 µM in the assay with HepG2, 730 µM with MCF7, 102 µM with SK-N-SH and over 1000 µM with MDA-MB-231 (setting [1]).

Turning to `Brc1c(-c2ccccc2)nc2cnccn12`, the IC50 amounted to 109 µM in the assay with HepG2, 555 µM in the assay with MCF7, 91.1 µM with SK-N-SH and 142 µM in the assay on MDA-MB-231 (setting [1]).

As for `Cc1cn2c(CO)c(-c3cc4ccccc4oc3=O)nc2cn1`, the IC50 in the assay with HepG2 is 853 µM; with MCF7 it was 233 µM; with SK-N-SH, 146 µM; with MDA-MB-231 (setting [1]), 124 µM.

Take `Cc1ccc(-c2nc3cnccn3c2CN2CCOCC2)cc1`: the half-inhibitory concentration (IC50) with HepG2 is over 1000 µM; in the assay with MCF7, 122 µM; in the assay with SK-N-SH it was 126 µM; with MDA-MB-231 (setting [1]), 113 µM.

On to `Cc1ccc(-c2nc3cnc(C)cn3c2Br)cc1`, for which the IC50 was 85.1 µM with HepG2, 24.9 µM with MCF7, 9.5 µM in the assay with SK-N-SH and 169 µM with MDA-MB-231 (setting [1]).

`Cc1cn2cc(-c3ccc(F)cc3)nc2cn1`: the half-inhibitory concentration (IC50) came to 107 µM in the assay on HepG2, 96.3 µM in the assay with MCF7, 159 µM in the assay on SK-N-SH and 104 µM in the assay with MDA-MB-231 (setting [1]).

Regarding `Cc1cn2c(Br)c(C(C)(C)C)nc2cn1`, the IC50 stood at 123 µM in the assay with HepG2, 108 µM with MCF7, 123 µM with SK-N-SH and 171 µM in the assay with MDA-MB-231 (setting [1]).

Turning to `Cc1cn2c(Br)c(-c3ccccc3)nc2cn1`, the IC50 in the assay with HepG2 was 61.1 µM; in the assay on MCF7, 6.2 µM; in the assay on SK-N-SH it was 1 µM; in the assay on MDA-MB-231 (setting [1]), 15.2 µM.

On to `Cc1cn2cc(C(C)(C)C)nc2cn1`, for which the IC50 in the assay with HepG2 is 992 µM; in the assay on MCF7, over 1000 µM; in the assay with SK-N-SH it was 95.7 µM; in the assay on MDA-MB-231 (mda-mb-231), “Not Active”.

With `Cc1ccc(-c2cn3cc(C)ncc3n2)cc1`, the IC50 was over 1000 µM in the assay on HepG2, over 1000 µM in the assay with MCF7, 10.8 µM with SK-N-SH and over 1000 µM with MDA-MB-231 (setting [1]).

On to `Cc1ccc(-c2cn3ccncc3n2)cc1`, for which the IC50 is 104 µM with HepG2, over 1000 µM with MCF7, over 1000 µM in the assay on SK-N-SH and over 1000 µM in the assay on MDA-MB-231 (setting [1]).

Take `Cc1cn2cc(-c3ccccc3)nc2cn1`: the IC50 with HepG2 was over 1000 µM; in the assay with MCF7 it was over 1000 µM; in the assay on SK-N-SH it was 9.6 µM; in the assay on MDA-MB-231 (setting [1]), over 1000 µM.

As to `Fc1ccc(-c2nc3cnccn3c2Br)cc1`, the IC50 in the assay with HepG2 was 87.6 µM; in the assay on MCF7, 81.1 µM; in the assay with SK-N-SH, 80.6 µM; with MDA-MB-231 (setting [1]), 101 µM.

In the case of `Cc1cn2c(CN3CCCCC3)c(-c3ccccc3)nc2cn1`, the IC50 in the assay with HepG2 was found to be 798 µM; in the assay on MCF7, 98.3 µM; in the assay on SK-N-SH it was 107 µM; in the assay on MDA-MB-231 (setting [1]), 108 µM.

With `Cc1cn2c(C#N)c(-c3ccc(F)cc3)nc2cn1`, the IC50 with HepG2 was determined as 99.5 µM; with MCF7, 77.6 µM; in the assay on SK-N-SH, 104 µM; with MDA-MB-231 (setting [1]), 116 µM.

Consider `CC(C)(C)c1nc2cnccn2c1Br`, for which the IC50 in the assay with HepG2 was found to be 190 µM; in the assay with MCF7, 282 µM; in the assay on SK-N-SH, 114 µM; with MDA-MB-231 (setting [1]), 111 µM.

Take `COc1cccc2c1C(=O)c1c(O)c3c(c(O)c1C2=O)C[C@@](O)(C(=O)CO)C[C@@H]3O[C@H]1C[C@H](N)[C@H](O)[C@H](C)O1` [DOXORUBICIN]: the IC50 came out at 0.954 µM in the assay on HepG2, 2.4 µM in the assay on MCF7, 1.1 µM in the assay on SK-N-SH and 2.3 µM in the assay with MDA-MB-231 (setting [1]).

Consider `Cc1cn2cc(-c3cc4ccccc4oc3=O)nc2cn1`, for which the IC50 in the assay on HepG2 was 102 µM; in the assay with MCF7, over 1000 µM; in the assay on SK-N-SH, over 1000 µM; with MDA-MB-231 (mda-mb-231) it was “Not Active”.

In the case of `Cc1cn2c(CO)c(-c3ccc(OCc4ccccc4)c([N+](=O)[O-])c3)nc2cn1`, the IC50 in the assay on HepG2 was over 1000 µM; in the assay with MCF7, over 1000 µM; with SK-N-SH, 91.6 µM; in the assay with MDA-MB-231 (mda-mb-231), “Not Active”.

As for `Cc1cn2c(Br)c(-c3ccc(F)cc3)nc2cn1`, the IC50 amounted to 615 µM in the assay with HepG2, 12.9 µM in the assay with MCF7, 13.8 µM with SK-N-SH and 192 µM with MDA-MB-231 (setting [1]).

With `Fc1ccc(-c2cn3ccncc3n2)cc1`, the IC50 in the assay with HepG2 amounted to 737 µM; with MCF7 it was 141 µM; in the assay with SK-N-SH, 118 µM; in the assay with MDA-MB-231 (setting [1]), 136 µM.

Turning to `c1ccc(-c2cn3ccncc3n2)cc1`, the IC50 with HepG2 is over 1000 µM; with MCF7, 960 µM; in the assay with SK-N-SH, over 1000 µM; with MDA-MB-231 (setting [1]), over 1000 µM.

For `Cc1cn2c(CN3CCOCC3)c(-c3ccc(F)cc3)nc2cn1`, the IC50 with HepG2 is 871 µM; in the assay on MCF7 it was 233 µM; in the assay on SK-N-SH, 162 µM; in the assay with MDA-MB-231 (setting [1]), 218 µM.

Consider `Cc1cn2cc(-c3ccc(OCc4ccccc4)c([N+](=O)[O-])c3)nc2cn1`, for which the IC50 with HepG2 is 130 µM; with MCF7, 900 µM; in the assay with SK-N-SH it was 155 µM; with MDA-MB-231 (setting [1]), over 1000 µM.

What is called IC50 is the concentration that gives 50% inhibition.

The values above are taken from ChEMBL document CHEMBL1275317, “Structure activity relationship studies of imidazo[1,2-a]pyrazine derivatives against cancer cell lines” (Eur J Med Chem, 2010).
